Reference: ChEMBL document CHEMBL2040711, “Synthesis, characterization and antimicrobial studies of some new quinoline incorporated benzimidazole derivatives” (2012)

How the values were obtained:
Type in all cases: functional
Conditions in all cases: read-out: DIZ
Staphylococcus aureus [1] = test: Antibacterial activity against Staphylococcus aureus at 6.25 ug/ml after 24 to 48 hrs by well plate diffusion method
Outline: (§1)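 Agar well diffusion: 15-20 mL agar per dish, plates dried 1 h at 37 ± 2 °C in laminar flow, then seeded. Wells cut with an agar punch, each loaded with compound dissolved in DMSO (6.25 or 12.5 μg/mL). DMSO solvent control, ciprofloxacin standard. Plates in triplicate, incubated 37 ± 2 °C for 24–48 h. Inhibition zone diameter read in mm, with SD.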

Staphylococcus aureus [2] = test: Antibacterial activity against Staphylococcus aureus at 12.5 ug/ml after 24 to 48 hrs by well plate diffusion method; outline: as §1
Penicillium sp. [3] = test: Antifungal activity against Penicillium sp. at 6.25 ug/ml after 72 hrs by well plate method
Salmonella sp. [4] = test: Antibacterial activity against Salmonella sp. at 12.5 ug/ml after 24 to 48 hrs by well plate diffusion method; outline: as §1
Aspergillus terreus [5] = test: Antifungal activity against Aspergillus terreus at 6.25 ug/ml after 72 hrs by well plate method
Outline: (§2)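 Sabouraud agar: peptone 10 g, glucose 40 g, agar 20 g per litre water, pH 5.7. Spore suspension made from a loopful of fungus in 3 mL normal saline and lawned on 20 mL agar per dish. Excess decanted, plates dried 1 h at 37 °C. Wells punched and loaded with compound in DMSO (6.25 or 12.5 μg/mL). DMSO control. Triplicate plates held at 25 °C for 72 h. Inhibition zone diameter measured. A. terreus strain NCIM 1325.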

Xanthomonas sp. [6] = test: Antibacterial activity against Xanthomonas sp. at 12.5 ug/ml after 24 to 48 hrs by well plate diffusion method; outline: as §1
Penicillium sp. [7] = test: Antifungal activity against Penicillium sp. at 12.5 ug/ml after 72 hrs by well plate method
Aspergillus niger [8] = test: Antifungal activity against Aspergillus niger at 6.25 ug/ml after 72 hrs by well plate method
Aspergillus terreus [9] = test: Antifungal activity against Aspergillus terreus at 12.5 ug/ml after 72 hrs by well plate method; outline: as §2
Aspergillus niger [10] = test: Antifungal activity against Aspergillus niger at 12.5 ug/ml after 72 hrs by well plate method
Escherichia coli [11] = test: Antibacterial activity against Escherichia coli at 12.5 ug/ml after 24 to 48 hrs by well plate diffusion method; outline: as §1
Escherichia coli [12] = test: Antibacterial activity against Escherichia coli at 6.25 ug/ml after 24 to 48 hrs by well plate diffusion method; outline: as §1
Salmonella sp. [13] = test: Antibacterial activity against Salmonella sp. at 6.25 ug/ml after 24 to 48 hrs by well plate diffusion method; outline: as §1
Aspergillus flavus [14] = test: Antifungal activity against Aspergillus flavus at 12.5 ug/ml after 72 hrs by well plate method
Xanthomonas sp. [15] = test: Antibacterial activity against Xanthomonas sp. at 6.25 ug/ml after 24 to 48 hrs by well plate diffusion method; outline: as §1
Aspergillus flavus [16] = test: Antifungal activity against Aspergillus flavus at 6.25 ug/ml after 72 hrs by well plate method

| SMILES | zone of inhibition at 6.25 µg/mL (Staphylococcus aureus [1]) [mm] | zone of inhibition at 12.5 µg/mL (Staphylococcus aureus [2]) [mm] | zone of inhibition at 6.25 µg/mL (Penicillium sp. [3]) [mm] | zone of inhibition at 12.5 µg/mL (Salmonella sp. [4]) [mm] | zone of inhibition at 6.25 µg/mL (Aspergillus terreus [5]) [mm] | zone of inhibition at 12.5 µg/mL (Xanthomonas sp. [6]) [mm] | zone of inhibition at 12.5 µg/mL (Penicillium sp. [7]) [mm] | zone of inhibition at 6.25 µg/mL (Aspergillus niger [8]) [mm] | zone of inhibition at 12.5 µg/mL (Aspergillus terreus [9]) [mm] | zone of inhibition at 12.5 µg/mL (Aspergillus niger [10]) [mm] | zone of inhibition at 12.5 µg/mL (Escherichia coli [11]) [mm] | zone of inhibition at 6.25 µg/mL (Escherichia coli [12]) [mm] | zone of inhibition at 6.25 µg/mL (Salmonella sp. [13]) [mm] | zone of inhibition at 12.5 µg/mL (Aspergillus flavus [14]) [mm] | zone of inhibition at 6.25 µg/mL (Xanthomonas sp. [15]) [mm] | zone of inhibition at 6.25 µg/mL (Aspergillus flavus [16]) [mm] |
| --- | --- | --- | --- | --- | --- | --- | --- | --- | --- | --- | --- | --- | --- | --- | --- | --- |
| Fc1ccc(-c2cc(-c3nc4ccccc4[nH]3)c3cc(Cl)ccc3n2)cc1 | 12 | 13 | 16 | 9 | 13 | 10 | 18 | 10 | 14 | 12 | 13 |  |  |  |  |  |
| Fc1ccc(-c2cc(-c3nc4ccc(Cl)cc4[nH]3)c3cc(Cl)ccc3n2)cc1 | 16 | 16 | 12 | 13 | 9 | 10 | 17 |  | 9 | 10 | 12 | 12 | 10 | 17 |  |  |
| Fc1ccc(-c2cc(-c3nc4ncccc4[nH]3)c3cc(Cl)ccc3n2)cc1 | 14 | 18 |  | 20 | 9 | 16 | 13 | 12 | 15 | 14 | 16 | 16 | 9 | 10 | 15 |  |
| Fc1ccc(-c2cc(-c3nc4cc(Cl)c(Cl)cc4[nH]3)c3cc(Cl)ccc3n2)cc1 | 10 | 12 | 12 | 28 | 9 | 16 | 19 | 12 | 10 | 12 | 17 | 12 | 20 | 13 | 14 | 13 |
| Fc1ccc(-c2cc(-c3nc4ccccc4[nH]3)c3cc(F)ccc3n2)cc1 | 14 | 15 | 12 | 15 | 9 | 14 | 12 | 10 | 9 | 12 | 15 | 10 | 15 | 10 | 14 |  |
| Fc1ccc(-c2cc(-c3nc4ccc(Cl)cc4[nH]3)c3cc(F)ccc3n2)cc1 | 12 | 12 | 15 | 11 | 10 | 12 | 17 |  | 14 | 10 | 11 | 10 |  | 10 | 11 |  |
| Fc1ccc(-c2cc(-c3nc4ncccc4[nH]3)c3cc(F)ccc3n2)cc1 | 12 | 12 | 14 | 13 | 10 | 16 | 15 | 11 | 15 | 13 | 13 |  | 13 | 14 | 15 | 11 |
